Screening results: PubChem BioAssay, several laboratories
Most compounds without a hit are left out; they make up all but 2.3% or so of the library.
SKKanGAS inh – inhibitors of SKKanGAS S. pyogenes growth in kanamycin (SK-promoter or general growth effect). BacTiter-Glo, 6 h. inhibition, % at 7.5 µM. 1.3% of 300,000 active;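 active = mean replicate score, as percent of positive control median, at least 50; inconclusive = mean below 50 but one replicate at or above 50; inactive = mean and every replicate below 50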;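 also: strain carries kanamycin resistance gene driven by streptokinase promoter and grows in 40 µg/ml kanamycin; loss of luminescence reflects streptokinase promoter inhibition or plain growth inhibition; 0% = median of DMSO wells and 100% = positive control at its reference dose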
ARFGAP1 inhibitor – inhibitors of rat ARFGAP1. Arfgap1-stimulated ARF1 GTP hydrolysis, GDP FP detection. 0.26% of 360,000 active. inhibition, % at 16.5 µM;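 active = inhibition above a per-plate limit, mean inhibition of low control wells plus 3 SD, cut at about 25% in these data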;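 also: 0% = DMSO wells with enzyme and 100% = wells lacking Arfgap1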
Target sequence (Q62848 1-136 limits assumed): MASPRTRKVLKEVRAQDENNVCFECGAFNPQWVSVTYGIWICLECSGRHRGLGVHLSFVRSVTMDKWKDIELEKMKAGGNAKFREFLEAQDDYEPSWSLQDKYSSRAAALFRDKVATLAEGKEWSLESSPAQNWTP
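material = rat Arfgap1 catalytic domain, aa 1-136 | also added = human ARF1(Δ1-17)-GTP substrate | compound dosing = one concentration, 16.5 µM, DMSO 1.26% | times = GTP hydrolysis reaction 2 h at 25 °C | measured by = FP, GDP Alexa 633 tracer displaced from anti-GDP antibody, 620/688 nm | evaluation = percent inhibition of Arfgap1-stimulated GTP hydrolysis | replication = single well per compound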
Calb FLC – C. albicans growth modulation with fluconazole; C. albicans CaCi-2 (fluconazole-resistant clinical isolate) + fluconazole, Alamar Blue growth, 48 h; growth inhibition, % (no concentration beside the values); 0.57% of 300,000 active;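 active = growth inhibition above about 58% in most replicates, limit read from the data, passing the limit was not always enough; inconclusive = exactly half the replicates above a set limit; inactive = most replicates below a set limit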;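 also: all wells also contain fluconazole at 8 µg/ml as a sub-toxic cotreatment; 0% = median of DMSO wells and 100% = median of geldanamycin control wells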
ASAP1 GAP inh – blocks human ASAP1-stimulated Arf1 GTP hydrolysis. Q9ULH1. AID 624377. 0.19% of 360,000 active. GDP FP detection. inhibition, % at 16.5 µM; in the data active = inhibition above about 25%;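 also: 0% = vehicle with enzyme and substrate and 100% = no enzyme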
sPLA2-III inh – Blocks human group III sPLA2 activity | inhibition, % at 12.2 µM | 0.56% of 370,000 active | QFRET BODIPY PC-A2 liposome hydrolysis, fluorescence | Q9NZ20;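 active = inhibition above mean plus 3 SD of compounds lying within the high and low control bounds, cut at about 19% in these data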;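 also: 0% = median of test compound wells and 100% = no enzyme DMSO wells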
Target sequence (Q9NZ20 whole entry, looked up): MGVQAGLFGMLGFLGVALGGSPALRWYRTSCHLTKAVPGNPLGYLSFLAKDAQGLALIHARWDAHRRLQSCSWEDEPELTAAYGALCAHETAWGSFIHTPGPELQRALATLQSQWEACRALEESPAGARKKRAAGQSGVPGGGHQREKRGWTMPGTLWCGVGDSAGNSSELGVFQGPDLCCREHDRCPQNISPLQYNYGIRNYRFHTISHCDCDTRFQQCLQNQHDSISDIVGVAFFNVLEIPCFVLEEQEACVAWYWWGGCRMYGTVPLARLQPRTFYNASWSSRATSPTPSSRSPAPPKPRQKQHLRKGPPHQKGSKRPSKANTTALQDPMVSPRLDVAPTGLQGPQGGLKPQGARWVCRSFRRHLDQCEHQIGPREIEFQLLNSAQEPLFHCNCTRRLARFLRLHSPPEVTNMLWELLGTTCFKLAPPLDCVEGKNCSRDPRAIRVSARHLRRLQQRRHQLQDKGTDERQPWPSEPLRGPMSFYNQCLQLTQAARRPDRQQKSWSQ
ARFGAP1 confirm – confirmation of rat ARFGAP1 inhibitors; shares compounds with ARFGAP1 inhibitor; ARFGAP1-stimulated ARF1 GTP hydrolysis, GDP tracer FP; inhibition, % at 16.5 µM; 30% of 890 active;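 active = average inhibition over triplicates above the hit cutoff set in the earlier primary screen, cut at about 25% in these data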;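 also: 0% = Arfgap1 plus ARF1-GTP with DMSO and 100% = wells lacking Arfgap1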
Starred values were filed as active, the others as inactive; ? = inconclusive; nt = no result shown; + = active, no number.

SMILES	SKKanGAS inh	ARFGAP1 inhibitor	Calb FLC	ASAP1 GAP inh	sPLA2-III inh	ARFGAP1 confirm
O=C(O)c1ccc(N2C(=O)CSC2=S)cc1	2	-16	4	-2	-2	nt
O=C(N/N=C/c1ccccc1)c1[nH]ncc1Br	-6	28*	3	4	-4	3
O=C(O)CCC(=O)Nc1cccc(C(=O)Nc2cccc(Cl)c2)c1	-7	63*	15	4	7	0
Cc1[nH]c(=S)c(C#N)c2c1CCCC2	2	6	-3	-8	-1	nt
CCOc1ccc(NC(=S)Nc2ccc3nsnc3c2)cc1	40	26*	2	22	-2	7
Fc1ccc(CSc2ccc(-c3ccc4c(c3)OCO4)nn2)cc1	-2	-5	-24	-4	6	nt
O=C(N/N=C/c1cccnc1)c1[nH]ncc1Br	3	-4	-1	6	8	nt
CS(=O)(=O)N1CCN(C(=O)COc2ccccc2)CC1	-2	25*	3	-1	5	-1
Cc1nc2c(c(=O)c3ccccc3n2C)c(=O)n1C1CCCC1	nt	-4	nt	2	-10	nt
CCCNC(=O)Cn1cnc2sc(C(=O)N3CCN(c4ccc(F)cc4)CC3)c(C)c2c1=O	-6	26*	-7	6	4	4
CCOC(=O)C1=C[C@@H](C(C)(C)C)N(S(=O)(=O)c2ccc(C)cc2)[C@H]1c1ccc(C)cc1	nt	4	nt	-5	-13	nt
CC(=O)NCCc1ccc(S(=O)(=O)Nc2ccc(NC(=O)c3ccc(F)cc3)cc2)cc1	-14	29*	-6	1	-5	3
CC(C)Cc1ccc(C(C)NC(=O)Cc2ccc(S(=O)(=O)N3CCOCC3)s2)cc1 (stereo unspecified)	2	25*	12	1	-14	4
Cc1cc(NC(=O)c2ccc(NS(=O)(=O)c3ccc(C)c(C)c3)cc2)no1	nt	nt	nt	nt	-21	nt
C(=N\n1cnc2ccccc21)/c1cccnc1	4	25*	28	-6	3	8
COc1ccc(OC)c(C(O)c2ncc(-c3cccc4ccccc34)[nH]2)c1 (stereo unspecified)	nt	-2	nt	1	-8	nt
O=C(N/N=C/c1cc([N+](=O)[O-])ccc1O)C1CC1	-2	-1	23	-11	5	nt
Cc1cc(NC(=O)NC(=O)c2cccc(OC(F)(F)C(F)F)c2)n[nH]1	-5	7	4	0	5	nt
CC1CC(C)CN(C(=O)COC(=O)c2cc3ccccc3cc2O)C1 (stereo unspecified)	-7	37*	20	12	-20	32*
O=C(Cn1c(=O)oc2ccccc21)Nc1ccc(Cl)cc1Cl	-1	25*	-2	-8	-7	-2
COCCN1C(=O)C(CC(=O)Nc2ccc(C(=O)O)cc2)SC1=Nc1ccccc1 (stereo unspecified)	nt	-6	5	2	5	nt
COc1nnc(-c2ccc(N3CCOCC3)c(NC(=O)c3ccccc3)c2)c2ccccc12	3	41*	26	1	5	3
COC(=O)CCN(Cc1cccc(OC)c1OC)S(=O)(=O)c1ccccc1Br	nt	-2	nt	-1	-2	nt
O=C(N[C@H](C(=O)N1CCC[C@H]1C(=O)NCc1ccccc1)C1CCCCC1)c1ccc(Cl)c(Cl)c1	nt	-3	nt	-3	-2	nt
Cc1cc(C)n2nc(SCC(=O)N/N=C/c3ccccc3F)nc2n1	-4	27*	-9	4	5	0
SMILES	SKKanGAS inh	ARFGAP1 inhibitor	Calb FLC	ASAP1 GAP inh	sPLA2-III inh	ARFGAP1 confirm
Cc1ccc(-c2csc(C3=C(O)CN(NC(=O)c4ccc([N+](=O)[O-])cc4)C3=N)n2)cc1	-20	28*	5	14	-1	31*
COc1ccc(CCNC(=O)CN(c2ccccc2OC)S(C)(=O)=O)cc1	1	28*	4	-1	5	-6
Cc1cc(NC(=O)c2ccc(F)cc2F)n(-c2nc3ccccc3[nH]2)n1	-11	nt	?	nt	nt	nt
COc1ccc(O)c(/C=N/Nc2nc(Nc3ccccc3)nc(-n3nc(C)cc3C)n2)c1	103*	39*	-3	11	-5	18
CC(=O)OCC(=O)Nc1cc(S(=O)(=O)N2CCCCCC2)ccc1Cl	-12	25*	-14	-2	-2	0
O=C(C(=O)N1CCN(C(=O)c2cc(C(F)(F)F)cc(C(F)(F)F)c2)CC1)c1cccc(C(F)(F)F)c1	nt	-4	nt	-8	2	nt
Cc1cc2[nH]c(=O)c(=O)[nH]c2cc1S(=O)(=O)N1CCC(C)CC1	-1	32*	8	-4	12	8
Cc1cccc(NC(=S)NNC(=O)c2csc3c2CCCC3)c1	33	11	50	0	17	nt
Cc1ccc(NC(=O)CN(C)C(=O)c2ccc(Sc3nncn3C)c([N+](=O)[O-])c2)cc1	nt	+	nt	3	1	-3
COc1ccc(N2CCN(C(=O)c3cc(-c4ccc(F)cc4)[nH]c3C)CC2)cc1	13	-4	5	7	-25	nt
COCCCNC(=S)N/N=C/c1cccc(OC)c1O	1	12	3	0	12	nt
O=C(Cn1c2ccc(F)cc2c2nc3n(c(=O)c21)CCS3)Nc1ccccc1C(F)(F)F	3	30*	1	22	6	42*
CCC(=O)Nc1ccc(NC(=S)NC(=O)/C=C/c2ccco2)cc1	2	-8	9	4	-1	nt
CCCn1c(NC(=O)c2ccc(C)cc2)nc2ccccc21	44	6	4	-4	8	nt
Cc1ccc(NC(=O)N2CC(C)OC(C)C2)cc1[N+](=O)[O-] (stereo unspecified)	nt	33*	nt	-2	-5	-1
COc1cccc(/C=N/NC(=O)C[n+]2ccccc2)c1O	-4	4	-7	1	-2	nt
C[C@H]1[C@H](NC(=O)c2ccc(Cl)c(C(F)(F)F)c2)CC[C@@]23CCCN2C(=O)CCC[C@@H]13	nt	nt	nt	nt	-2	nt
CCOC(=O)C(C)(C)N(Cc1cccc(C)c1)S(=O)(=O)c1cccc([N+](=O)[O-])c1	8	35*	-13	-11	-1	1
C[C@@H]1CCCCO[C@H](CN(C)S(=O)(=O)c2cccs2)[C@H](C)CN([C@@H](C)CO)C(=O)c2cc(NC(=O)NC3CCCCC3)ccc2O1	nt	25*	nt	-3	-22	4
Cn1c(-c2ccc(N)cc2)nc2ccccc21	nt	5	nt	-7	1	nt
COC(=O)[C@]12C[C@H](CC(=O)NCc3ccc(OC)c(OC)c3)C(=O)N(Cc3ccccc3)C1=C[C@H](C1CCCC1)O[C@@H]2C	nt	2	nt	-15	-5	nt
CCOC(=O)/C(C#N)=C1\Nc2ccccc2N=C1N(CC(C)C)CC(C)C	35	1	27	1	0	nt
COCC(C)n1c(C)cc(C(=O)CN2c3cccc4cccc(c34)S2(=O)=O)c1C (stereo unspecified)	nt	29*	nt	9	0	26*
NC(=O)c1ccc(N=Cc2c(O)ccc3ccccc23)cc1	-12	5	-3	11	7	nt
COC1=C[C@H](C(=O)NCc2ccccn2)[C@@]2(C)Cc3ccccc3[C@H]2CC1=O	nt	nt	nt	nt	6	nt
